The values that follow come from ChEMBL document CHEMBL1124838, “5-Hydroxytryptamine (5-HT3) receptor antagonists. 2. 1-Indolinecarboxamides” (J Med Chem, 1990).

For this test, the target named is Serotonin 3 (5-HT3) receptor (Rattus norvegicus) (UniProt P35563+Q9JJ16). The test is described as follows: Antagonist potency to 5-hydroxytryptamine 3 receptor was assayed by antagonism of the 5-HT-evoked reflex bradycardia [Bezold-Jarisch(BJ) reflex] in rats. Type of test: functional. Summed up: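 Male rats (260–290 g) anesthetized with urethane (1.25 g/kg ip); blood pressure and heart rate recorded. 5-HT given repeatedly at a submaximal 6 μg/kg iv, and heart-rate changes quantified. Test drug given iv before 5-HT. ID50 is the dose that cuts the 5-HT-evoked response to 50% of control.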
Regarding `CN1C2CCC1CC(NC(=O)N1CCc3cc(F)ccc31)C2` (centres undefined), the ID50 was greater than 10 µg/kg. Then `CN1C2CCC1CC(NC(=O)N1CC(c3ccccc3)c3ccccc31)C2` (centres undefined), with 1.8 µg/kg; and `CC1Cc2ccccc2N1C(=O)NC1CC2CCC(C1)N2C` (centres undefined), with 0.8 µg/kg; and `CCc1cn(C(=O)NC2CC3CCC(C2)N3C)c2ccccc12` (centres undefined), with 2 µg/kg. For `CN1C2CCC1CC(OC(=O)N1CCc3ccccc31)C2` (centres undefined) the value was 4.3 µg/kg; for `CN1C2CCCC1CC(NC(=O)N1CCc3ccccc31)C2` (centres undefined), 12.5 µg/kg; for `CN1C2CCC1CC(NC(=O)n1cc(-c3ccccc3)c3ccccc31)C2` (centres undefined), 5.1 µg/kg.

Consider `COc1ccc2c(c1)CCN2C(=O)NC1CC2CCC(C1)N2C` (centres undefined), for which the ID50 is greater than 10 µg/kg. Then `CN1C2CCC1CC(NC(=O)N1CCc3cc([N+](=O)[O-])ccc31)C2` (centres undefined), with greater than 10 µg/kg. Then `CCN1C2CCC1CC(NC(=O)N1CCc3ccccc31)C2` (centres undefined), with greater than 10 µg/kg. Then `CN1C2CCC1CC(NC(=O)N1CCc3ccccc31)C2` (centres undefined), with 1.4 µg/kg.

`CN1C2CCC1CC(NC(=O)N1CC3(CC3)c3ccccc31)C2` (centres undefined) yielded an ID50 of 3.5 µg/kg. Then `Cc1cn(C(=O)NC2CC3CCC(C2)N3C)c2ccccc12` (centres undefined), with 1.6 µg/kg; and `CN1C2CCC1CC(NC(=O)n1ccc3ccccc31)C2` (centres undefined), with 7.1 µg/kg. In the case of `CC1CN(C(=O)NC2CC3CCC(C2)N3C)c2ccccc21` (centres undefined), the ID50 stood at 3 µg/kg. `CN1C2CCC1CC(NC(=O)N1CCCc3ccccc31)C2` (centres undefined) returned an ID50 greater than 100 µg/kg. Then `CN1C2CCC1CC(NC(=O)N1CCc3cc(Cl)ccc31)C2` (centres undefined), with greater than 10 µg/kg; and `CN1C2CCC1CC(NC(=O)N1CC3(CCCCC3)c3ccccc31)C2` (centres undefined), with 3.6 µg/kg.

As to `CN1C2CCCC1CC(NC(=O)c1nn(C)c3ccccc13)C2` (centres undefined), the ID50 is 0.7 µg/kg.

Take `CC1N(C(=O)NC2CC3CCC(C2)N3C)c2ccccc2C1(C)C` (centres undefined): the ID50 was 1.4 µg/kg. As for `CN1C2CCC1CC(NC(=O)N1CC3(CCCC3)c3ccccc31)C2` (centres undefined), the ID50 came out at 1.2 µg/kg.

Compound `CCC1CN(C(=O)NC2CC3CCC(C2)N3C)c2ccccc21` (centres undefined) came in with an ID50 of 1.5 µg/kg. Then `CC1c2ccccc2N(C(=O)NC2CC3CCC(C2)N3C)C1C` (centres undefined), with 0.5 µg/kg. Then `CN1C2CCC1CC(NC(=O)C1=CC(C)(C)c3ccccc31)C2` (centres undefined), with 1 µg/kg.
